Measurements reported in ChEMBL document CHEMBL1152903, “Synthesis and activity of N-oxalylglycine and its derivatives as Jumonji C-domain-containing histone lysine demethylase inhibitors” (Bioorg Med Chem Lett, 2009).
The source made the active and inactive calls. No cut-off for these calls is given here.

Assays:
[1] = molecular target: T1, Lysine-specific demethylase 4D (Homo sapiens) (UniProt Q6B0I6); experiment: Inhibition of JMJD2D-mediated H3K9 demethylation activity at 1 mM
T1 sequence (whole entry): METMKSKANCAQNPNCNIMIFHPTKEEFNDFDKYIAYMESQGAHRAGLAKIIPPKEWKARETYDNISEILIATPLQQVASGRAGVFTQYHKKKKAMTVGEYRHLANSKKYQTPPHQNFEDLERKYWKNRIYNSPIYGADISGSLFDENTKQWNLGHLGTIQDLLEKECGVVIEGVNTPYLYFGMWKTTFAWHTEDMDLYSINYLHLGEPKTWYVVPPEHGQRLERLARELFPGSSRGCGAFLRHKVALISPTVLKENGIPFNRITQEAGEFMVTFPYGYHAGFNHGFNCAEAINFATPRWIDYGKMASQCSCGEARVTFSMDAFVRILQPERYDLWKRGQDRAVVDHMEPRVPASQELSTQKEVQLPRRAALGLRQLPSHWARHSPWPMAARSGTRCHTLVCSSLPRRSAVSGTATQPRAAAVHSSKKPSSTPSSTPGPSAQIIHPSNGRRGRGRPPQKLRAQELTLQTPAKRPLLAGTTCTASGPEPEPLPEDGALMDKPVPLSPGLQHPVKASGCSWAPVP
Method in brief: (§1)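 Full-length GST-JMJD2D, expressed in E. coli and purified on glutathione-agarose, was incubated with histones, α-ketoglutarate, 2 mM ascorbate and 0.2 mM (NH₄)₂Fe(SO₄)₂ in 50 mM Hepes pH 7.4 with 50 mM NaCl and 50 mM KCl. Inhibitor in DMSO, or DMSO alone, was present for 2 h at 37 °C. H3K9me₃ was detected by Western blot with ECL, with H4K20me₁ as a control.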

[2] = molecular target: T2, Lysine-specific demethylase 4A (Homo sapiens) (UniProt O75164); experiment: Inhibition of JMJD2A-mediated H3K9 demethylation activity at 3 mM
T2 sequence (whole entry): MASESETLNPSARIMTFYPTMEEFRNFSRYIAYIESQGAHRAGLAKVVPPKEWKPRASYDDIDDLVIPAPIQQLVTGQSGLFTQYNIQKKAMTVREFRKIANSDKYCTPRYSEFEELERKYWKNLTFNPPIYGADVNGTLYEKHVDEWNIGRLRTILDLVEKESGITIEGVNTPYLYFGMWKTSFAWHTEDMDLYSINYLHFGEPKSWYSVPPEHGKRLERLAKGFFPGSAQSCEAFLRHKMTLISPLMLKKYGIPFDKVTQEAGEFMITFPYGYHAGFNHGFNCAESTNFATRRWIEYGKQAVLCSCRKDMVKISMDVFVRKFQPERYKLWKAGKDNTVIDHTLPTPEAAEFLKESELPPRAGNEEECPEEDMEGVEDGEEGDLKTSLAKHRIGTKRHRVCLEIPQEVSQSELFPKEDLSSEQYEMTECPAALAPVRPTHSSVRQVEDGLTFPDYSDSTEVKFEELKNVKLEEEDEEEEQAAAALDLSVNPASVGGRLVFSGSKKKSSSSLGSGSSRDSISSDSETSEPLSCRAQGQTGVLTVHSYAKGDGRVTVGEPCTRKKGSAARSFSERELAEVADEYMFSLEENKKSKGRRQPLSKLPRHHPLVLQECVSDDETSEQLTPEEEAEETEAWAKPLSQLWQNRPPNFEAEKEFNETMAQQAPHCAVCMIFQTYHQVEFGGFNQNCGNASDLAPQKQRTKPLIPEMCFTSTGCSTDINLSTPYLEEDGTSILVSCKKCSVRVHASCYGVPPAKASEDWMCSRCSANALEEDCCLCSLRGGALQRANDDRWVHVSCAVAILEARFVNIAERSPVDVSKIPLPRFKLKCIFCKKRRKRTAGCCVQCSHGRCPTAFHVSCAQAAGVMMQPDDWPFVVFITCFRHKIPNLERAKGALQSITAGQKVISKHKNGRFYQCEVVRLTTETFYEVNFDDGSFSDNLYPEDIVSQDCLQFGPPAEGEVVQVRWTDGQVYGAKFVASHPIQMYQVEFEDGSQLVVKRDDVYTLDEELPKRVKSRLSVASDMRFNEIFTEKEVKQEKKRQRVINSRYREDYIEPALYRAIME
Method in brief: (§2)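 GST fusions of JMJD2A (aa 2–350) or JMJD2C (aa 2–352), made in E. coli and purified on glutathione-agarose. Each was incubated with histones in 50 mM Hepes pH 7.4, 50 mM NaCl, 50 mM KCl, 2 mM ascorbate, 0.2 mM (NH₄)₂Fe(SO₄)₂ and α-ketoglutarate, with inhibitor in DMSO or DMSO alone, 1 h at 37 °C. Read-out was anti-H3K9me₃ Western blot with ECL; H4K20me₁ served as a control.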

[3] = molecular target: T3, Lysine-specific demethylase 4C (Homo sapiens) (UniProt Q9H3R0); experiment: Inhibition of JMJD2C-mediated H3K9 demethylation activity at 3 mM; method in brief: as §2
T3 sequence (whole entry): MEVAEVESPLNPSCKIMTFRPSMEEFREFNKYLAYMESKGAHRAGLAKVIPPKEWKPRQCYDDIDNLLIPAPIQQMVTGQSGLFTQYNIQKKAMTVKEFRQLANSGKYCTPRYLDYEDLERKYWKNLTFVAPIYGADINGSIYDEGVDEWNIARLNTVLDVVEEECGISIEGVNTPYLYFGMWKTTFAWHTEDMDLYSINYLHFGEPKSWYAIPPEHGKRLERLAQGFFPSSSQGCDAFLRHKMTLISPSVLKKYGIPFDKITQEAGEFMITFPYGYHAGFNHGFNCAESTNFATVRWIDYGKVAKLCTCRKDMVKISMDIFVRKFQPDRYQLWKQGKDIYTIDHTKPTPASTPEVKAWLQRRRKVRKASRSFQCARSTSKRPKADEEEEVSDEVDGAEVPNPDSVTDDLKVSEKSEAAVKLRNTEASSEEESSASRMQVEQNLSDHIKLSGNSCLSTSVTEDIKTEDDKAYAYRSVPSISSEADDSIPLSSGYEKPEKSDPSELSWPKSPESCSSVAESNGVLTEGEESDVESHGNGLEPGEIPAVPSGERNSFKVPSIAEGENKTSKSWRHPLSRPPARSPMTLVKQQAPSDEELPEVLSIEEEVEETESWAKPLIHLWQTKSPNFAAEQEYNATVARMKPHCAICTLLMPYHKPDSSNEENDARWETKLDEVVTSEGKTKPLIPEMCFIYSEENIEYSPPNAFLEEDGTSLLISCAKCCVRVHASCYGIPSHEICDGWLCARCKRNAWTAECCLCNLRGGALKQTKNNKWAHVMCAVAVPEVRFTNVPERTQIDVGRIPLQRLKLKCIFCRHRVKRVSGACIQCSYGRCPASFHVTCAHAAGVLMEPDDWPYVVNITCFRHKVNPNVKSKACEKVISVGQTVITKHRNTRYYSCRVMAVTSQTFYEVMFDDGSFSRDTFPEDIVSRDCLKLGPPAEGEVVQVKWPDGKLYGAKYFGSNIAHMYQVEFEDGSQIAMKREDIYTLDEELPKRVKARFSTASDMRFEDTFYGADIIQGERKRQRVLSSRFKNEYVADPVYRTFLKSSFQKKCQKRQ

[4] = molecular target: T2, Lysine-specific demethylase 4A (Homo sapiens); experiment: Inhibition of JMJD2A-mediated H3K9 demethylation activity at 1 mM; method in brief: as §2
[5] = molecular target: T3, Lysine-specific demethylase 4C (Homo sapiens); experiment: Inhibition of JMJD2C-mediated H3K9 demethylation activity at 1 mM; method in brief: as §2
[6] = molecular target: T1, Lysine-specific demethylase 4D (Homo sapiens); experiment: Inhibition of JMJD2D-mediated H3K9 demethylation activity at 3 mM; method in brief: as §1
[7] = molecular target: T3, Lysine-specific demethylase 4C (Homo sapiens); experiment: Inhibition of JMJD2C-mediated H3K36 demethylation in human 293T cells at […]; assay type: cell-based
Method in brief: (§3)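 293T cells were transfected with or without Flag-JMJD2C by calcium phosphate coprecipitation; the precipitate was washed off with PBS after 12 h. Cells were grown 12 h in DMEM + 10% FCS under 10% CO₂, then for 24 h in fresh medium containing inhibitor in DMSO or 1% DMSO. Lysates were boiled in Laemmli buffer and histone methylation was assessed by Western blotting.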

[8] = molecular target: T3, Lysine-specific demethylase 4C (Homo sapiens); experiment: Inhibition of JMJD2C-mediated H3K9 demethylation in human 293T cells at […]; assay type: cell-based; method in brief: as §3
[9] = molecular target: T3, Lysine-specific demethylase 4C (Homo sapiens); experiment: Inhibition of JMJD2C-mediated H3K9 demethylation in human 293T cells at 2.5 mM; assay type: cell-based; method in brief: as §3
[10] = molecular target: Lysine-specific demethylase 4C (Homo sapiens) (UniProt Q9H3R0); experiment: Inhibition of JMJD2-mediated H3K9 demethylation in human 293T cells at 2.5 mM
[11] = molecular target: T3, Lysine-specific demethylase 4C (Homo sapiens); experiment: Inhibition of JMJD2C-mediated H3K36 demethylation in human 293T cells at 2.5 mM; assay type: cell-based; method in brief: as §3
[12] = molecular target: Lysine-specific demethylase 4C (Homo sapiens) (UniProt Q9H3R0); experiment: Inhibition of JMJD2-mediated H3K36 demethylation in human 293T cells at 2.5 mM

| Histone_modification [1] | Histone_modification [2] | Histone_modification [3] | Histone_modification [4] | Histone_modification [5] | Histone_modification [6] | Histone_modification [7] | Histone_modification [8] | Histone_modification [9] | Histone_modification [10] | Histone_modification [11] | Histone_modification [12] | Compound |
| --- | --- | --- | --- | --- | --- | --- | --- | --- | --- | --- | --- | --- |
| Active | Active | Active | inactive | inactive | Active |  |  |  |  |  |  | CN(C)c1ccc(CCN(CC(=O)O)C(=O)C(=O)O)cc1 |
|  | Active | Active | inactive | inactive | Active |  |  |  |  |  |  | CN(C)c1cccc(CN(CC(=O)O)C(=O)C(=O)O)c1 |
|  |  |  |  |  |  | inactive | inactive |  |  |  |  | COC(=O)CCC(=O)OC |
|  |  |  |  |  |  |  |  | inactive | Active | inactive |  | COC(=O)CN(Cc1ccc(N(C)C)cc1)C(=O)C(=O)OC |
|  |  |  |  |  |  |  |  | Active | Active | Active | Active | COC(=O)CNC(=O)C(=O)OC |
| Active | Active | Active | Active | Active | Active |  |  |  |  |  |  | O=C(O)CNC(=O)C(=O)O |
| Active | Active-partial | Active-partial | inactive | inactive |  |  |  |  |  |  |  | CN(C)c1ccc(CCCN(CC(=O)O)C(=O)C(=O)O)cc1 |
| Active | Active | Active | inactive | inactive | Active |  |  |  |  |  |  | CN(C)c1ccc(CN(CC(=O)O)C(=O)C(=O)O)cc1 |
